This assay deals with Cytochrome P450 3A4 (Homo sapiens, UniProt P08684). Briefly: Inhibition of human CYP3A4 expressed in Escherichia coli assessed as inhibition of nifedipine oxidation. It is filed as ADME. A digest of the protocol:
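Bicistronic human CYP3A4 expressed in E. coli DH5; bacterial membrane fractions (sonication, differential centrifugation) stored at -75 °C, P450 content by CO-difference spectroscopy. Nifedipine substrate with 100 pmol P450 per incubation, 37 °C shaking waterbath; pyridine metabolite quantified by HPLC.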
Chain of Cytochrome P450 3A4 (P08684 whole entry): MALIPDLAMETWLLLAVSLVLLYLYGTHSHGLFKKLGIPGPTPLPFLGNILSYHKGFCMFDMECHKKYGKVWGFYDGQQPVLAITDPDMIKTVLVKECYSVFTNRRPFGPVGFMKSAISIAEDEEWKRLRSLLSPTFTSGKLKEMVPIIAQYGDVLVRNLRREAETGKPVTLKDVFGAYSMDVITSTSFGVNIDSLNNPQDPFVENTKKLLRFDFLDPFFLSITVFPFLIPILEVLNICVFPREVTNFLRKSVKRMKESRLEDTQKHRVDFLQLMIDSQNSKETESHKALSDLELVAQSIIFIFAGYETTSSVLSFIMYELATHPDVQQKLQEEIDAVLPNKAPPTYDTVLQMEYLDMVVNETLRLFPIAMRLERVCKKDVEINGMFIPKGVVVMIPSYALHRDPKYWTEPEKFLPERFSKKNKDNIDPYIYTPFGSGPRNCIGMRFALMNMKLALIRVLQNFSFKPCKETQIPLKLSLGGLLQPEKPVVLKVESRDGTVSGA
What is called IC50 is the concentration at which inhibition is half-maximal. On to `C[C@@]12C[C@H](c3ccoc3)OC(=O)[C@@H]1CC[C@@]1(CO[C@@H]3O[C@H](CO)[C@@H](O)[C@H](O)[C@H]3O)C(=O)C=CC[C@H]12`, for which the IC50 was over 100 µM. Take `COc1cc2c(cc1O)-c1cc3ccc(OC)c(OC)c3c[n+]1CC2` [COLUMBAMINE]: the IC50 came out at 30.6 µM.

`C[C@@]12[C@H]3CC=C[C@@]1(O[C@@H]1O[C@H](CO)[C@@H](O)[C@H](O)[C@H]1O)C(=O)O[C@@H]2C[C@]1(O)C(=O)O[C@H](c2ccoc2)C[C@@]31C` [EPI-FIBRAURETINOSIDE A]: the IC50 was over 100 µM. For `C[C@@]12C[C@H](c3ccoc3)OC(=O)C1=CC[C@]1(C)[C@H]2[C@H]2C=C[C@]1(O[C@@H]1O[C@H](CO)[C@@H](O)[C@H](O)[C@H]1O)C(=O)O2` [FIBLEUCINOSIDE], the IC50 is over 100 µM. For the compound `C[C@H](C[C@@H](O)[C@](C)(O)[C@H]1CC[C@@]2(O)C3=CC(=O)[C@@H]4C[C@@H](O[C@@H]5O[C@H](CO)[C@@H](O)[C@H](O)[C@H]5O)[C@@H](O)C[C@]4(C)[C@H]3CC[C@]12C)C(C)(C)O` [FIBRAURECDYSIDE A], the half-maximal inhibitory concentration (IC50) is over 100 µM. As to `C[C@@]12C[C@H](c3ccoc3)OC(=O)[C@@H]1[C@@H](O)C[C@]1(C)[C@H]2[C@@H]2OC(=O)[C@@]1(O)[C@H]1O[C@@H]21` [FIBRAURETIN A], the IC50 is over 100 µM. As for `C[C@@]12[C@H]3CC=C[C@]1(O[C@@H]1O[C@H](CO)[C@@H](O)[C@H](O)[C@H]1O)C(=O)O[C@@H]2C[C@]1(O)C(=O)O[C@H](c2ccoc2)C[C@@]31C` [FIBRAURETINOSIDE A], the IC50 is over 100 µM.

For the compound `C[C@@]12C[C@H](c3ccoc3)OC(=O)C1=CC[C@]1(C)[C@H]2[C@@H]2OC(=O)[C@@]1(O[C@@H]1O[C@H](CO)[C@@H](O)[C@H](O)[C@H]1O)[C@H]1O[C@@H]21` [FIBRAURINOSIDE], the IC50 was over 100 µM.

In the case of `C[C@H](C[C@@H](O)[C@](C)(O)[C@H]1CC[C@@]2(O)C3=CC(=O)[C@@H]4C[C@@H](O)[C@@H](O)C[C@]4(C)[C@H]3CC[C@]12C)C(C)(C)O` [MAKISTERONE A], the IC50 was over 100 µM.

As to `COc1cc2c(cc1OC)-c1cc3ccc(OC)c(OC)c3c[n+]1CC2` [PALMATINE CHLORIDE], the IC50 was 0.9 µM. The figure for `COc1cc2c(cc1O)-c1cc3ccc(O)c(OC)c3c[n+]1CC2` [STEPHARANINE] is over 2.5 µM.

(Values after ChEMBL document CHEMBL1141349, “Cytochrome P3A4 inhibitors and other constituents of Fibraurea tinctoria” (J Nat Prod, 2007).)
